Results from publication PMC3190051 (Bioorganic & medicinal chemistry letters, 2011).
Numbering of substitutions follows the chain as printed. Read-outs that look alike come from different tables or passages of the source. One block for each molecule: values may come before it.

Key:
[1] = system: M2–M5; assay: M2–M5 selectivity, full CRCs in HTS high-expressing CHO cell lines; assay type: cell-based, rat; conditions: read-out: M2–M5 EC50s; HTS high-expressing CHO cell line; average of at least three determinations
[2] = system: TREx293-hM1 cells
[3] = system: M2–M5; conditions: read-out: EC50 versus M2–M5; ML071 probe data; cited from earlier work
[4] = system: 68 GPCRs, ion channels and transporters (including all the BARs); conditions: 10 µM; cited from earlier work
[5] = system: TREx293-hM1 cells; conditions: in cell culture; cited from earlier work
[6] = system: NMDA receptor currents in hippocampal CA1 pyramidal cells; conditions: cited from earlier work
[7] = target: T1, M1 (Rattus norvegicus, UniProt P08482); assay: functional M1 agonist assay in rat HTS high-expressing CHO cell line; assay type: cell-based; conditions: 10 µM M1 single point screen
T1 sequence (P08482 1-460): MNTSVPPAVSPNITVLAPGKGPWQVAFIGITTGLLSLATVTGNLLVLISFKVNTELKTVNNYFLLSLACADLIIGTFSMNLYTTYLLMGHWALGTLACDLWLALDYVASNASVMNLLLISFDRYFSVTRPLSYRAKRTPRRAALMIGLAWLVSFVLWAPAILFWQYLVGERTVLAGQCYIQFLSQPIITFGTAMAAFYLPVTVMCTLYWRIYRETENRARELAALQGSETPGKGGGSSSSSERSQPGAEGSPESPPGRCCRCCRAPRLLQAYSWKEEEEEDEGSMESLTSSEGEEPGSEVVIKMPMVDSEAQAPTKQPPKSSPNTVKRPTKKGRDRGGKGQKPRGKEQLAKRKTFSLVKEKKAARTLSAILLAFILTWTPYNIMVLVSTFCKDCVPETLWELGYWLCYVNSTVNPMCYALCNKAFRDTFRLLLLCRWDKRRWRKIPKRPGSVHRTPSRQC

[8] = system: 68 GPCRs, ion channels and transporters (including all the BARs); assay: radioligand binding panel of 68 GPCRs, ion channels and transporters; conditions: 10 µM
[9] = target: D2 receptor (Homo sapiens, UniProt P14416); assay: functional D2 antagonism CRC; assay type: cell-based
Chain of D2 receptor (P14416 whole entry): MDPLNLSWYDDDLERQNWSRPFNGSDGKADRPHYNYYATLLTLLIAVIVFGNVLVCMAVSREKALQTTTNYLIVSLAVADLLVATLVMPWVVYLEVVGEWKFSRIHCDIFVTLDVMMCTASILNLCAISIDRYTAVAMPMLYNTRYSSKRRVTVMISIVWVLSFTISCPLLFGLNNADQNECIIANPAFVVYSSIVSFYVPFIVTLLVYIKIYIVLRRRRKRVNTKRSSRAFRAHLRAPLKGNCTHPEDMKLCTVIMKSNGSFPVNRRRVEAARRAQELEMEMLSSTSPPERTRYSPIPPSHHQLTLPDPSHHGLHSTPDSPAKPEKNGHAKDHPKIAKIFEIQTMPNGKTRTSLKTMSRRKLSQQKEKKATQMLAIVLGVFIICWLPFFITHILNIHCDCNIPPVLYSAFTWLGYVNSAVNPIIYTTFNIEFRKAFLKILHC

[10] = system: NMDA receptor currents in hippocampal CA1 pyramidal cells; assay: potentiation of NMDA receptor currents, whole cell recording; assay type: cell-based; conditions: 30 µM
Procedure, shortened: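 Whole-cell recording of NMDA-evoked currents in hippocampal CA1 pyramidal cells. Current amplitude was normalized and followed over time before, during and after application of 30 µM test compound.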

[11] = intrinsic clearance, rat; assay type: in vitro ADME
[12] = intrinsic clearance, human; assay type: in vitro ADME
[13] = oral plasma:brain level; assay type: in vivo, male Sprague-Dawley rats; conditions: 10 mg/kg oral, 90 minute endpoint, individual animal
[14] = target: T2, M1 (Homo sapiens, UniProt P11229); assay: M1 agonist assay in new cell lines with expression resembling native levels; assay type: cell-based, rat and human; conditions: new cell lines with expression more closely resembling native levels
T2 sequence (P11229 1-460): T1 sequence (P08482 1-460) with V5A, S254T, S309P, K320R, G337A, V413I

Structure (SMILES): CCOC(=O)N1CCC(N2CCC[C@@H](NC(=O)c3ccc(F)cc3C)C2)CC1 [20a]
EC50 [1]: > 10 µM

Structure (SMILES): CCOC(=O)N1CCC(N2CCC[C@@H](NC(=O)c3ccccc3)C2)CC1 [20b]
EC50 [1]: > 10 µM

Structure (SMILES): CCOC(=O)N1CCC(N2CCC[C@@H](NC(=O)c3cccc(F)c3)C2)CC1 [20c]
EC50 [1]: > 10 µM

Structure (SMILES): CCOC(=O)N1CCC(N2CCC[C@@H](NC(=O)c3cccc(OC)c3)C2)CC1 [20d]
EC50 [1]: > 10 µM

Structure (SMILES): CCOC(=O)N1CCC(N2CCC[C@@H](NC(=O)c3ccc(F)c(F)c3)C2)CC1 [20e]
EC50 [1]: > 10 µM

Structure (SMILES): CCOC(=O)N1CCC(N2CCC[C@@H](NC(=O)c3ccc(C)cc3)C2)CC1 [20f]
EC50 [1]: > 10 µM

Structure (SMILES): CCOC(=O)N1CCC(N2CCC[C@@H](NC(=O)C3CCCCC3)C2)CC1 [20g]
EC50 [1]: > 10 µM

Structure (SMILES): CCOC(=O)N1CCC(N2CCC[C@@H](NC(=O)c3cccs3)C2)CC1 [20h]
EC50 [1]: > 10 µM

Structure (SMILES): CCOC(=O)N1CCC(N2CCC[C@@H](NC(=O)c3ccc(OC)cc3)C2)CC1 [20i]
EC50 [1]: > 10 µM

Structure (SMILES): CCOC(=O)N1CCC(N2CCC[C@@H](NC(=O)c3ccccc3C)C2)CC1 [compound 17]
M1 activation [7]: full activation of M1
EC50 [1]: > 30 µM
inhibition in radioligand binding panel [8]: ≤ 30%
functional activity at the D2 receptor [9]: no functional activity
persistence of potentiation after washout [10]: 10 min
effect on NMDA receptor currents ([10]; listed as VU0364572): potentiates NMDA receptor currents
CLint scaled [11]: 23.4 mL/min/kg
CLint scaled [12]: 11.2 mL/min/kg
Brain [13]: 1.89 µM
Brain:Plasma [13]: 1.17
Plasma [13]: 1.62 µM
concentration at 90 min ([13]; male, Sprague-Dawley, rat, brain, oral, 10 mg/kg): 2230 nM
Kp at 1.5 h ([13]; male, Sprague-Dawley, rat, brain/plasma, po, 10 mg/kg, Brain:Plasma): 1.54
ACh Max versus high-expressing HTS lines [14]: slightly lower ACh Max

Further lines, with some results ahead:

EC50 [1]: > 10 µM
Structure (SMILES): CCOC(=O)N1CCC(N2CCC[C@@H](NC(=O)c3ccccc3Cl)C2)CC1 [20j]

EC50 [1]: > 10 µM
Structure (SMILES): CCOC(=O)N1CCC(N2CCC[C@@H](NC(=O)C3CCCC3)C2)CC1 [20k]

increase in soluble APP (sAPPα) [2]: significant increase
Structure (SMILES): C[N+](C)(C)CCOC(N)=O.[Cl-] [carbachol]

EC50 [1]: > 30 µM
Structure (SMILES): CCOC(=O)N1CCC(NCCNC(=O)c2ccccc2C)CC1 [compound 8]
EC50 [3]: > 30 µM
activity in radioligand binding panel [4]: ≤ 50%
soluble APP (sAPPα) [5]: significant increase
effect on NMDA receptor currents [6]: potentiated NMDA receptor currents

M1 activation [7]: less than 30%
Structure (SMILES): CCOC(=O)N1CCC(N2CCN(C(=O)c3ccccc3C)CC2)CC1 [compound 13]

M1 activation [7]: less than 30%
Structure (SMILES): CCOC(=O)N1CCC(N2C[C@@H]3C[C@H]2CN3C(=O)c2ccccc2C)CC1 [compound 14]

M1 activation [7]: less than 30%
Structure (SMILES): CCOC(=O)N1CCC(N2C[C@H]3CN(C(=O)c4ccccc4C)C[C@H]3C2)CC1 [compound 15]

M1 activation [7]: inactive
Structure (SMILES): CCOC(=O)N1CCC(N2CCC[C@H](NC(=O)c3ccccc3C)C2)CC1 [compound 16]
